Measured values collected from several papers.
Compare with care: the assays were run in different laboratories.
Read-out: cell growth or viability

SMILES	cell line	assay	setting	quantity	value
CCc1cc(CN2CCc3cc(OS(N)(=O)=O)c(OC)cc3C2)cc(CC)c1CC	CNSSF-539	SRB		GI50	0.916 µM
O=C1CCc2ccccc2C(=O)c2ccccc2N1	L6			IC50	230 µM
COc1cc(CN2CCc3cc(O)ccc3C2)cc(OC)c1OC	CNSSF-539	SRB		GI50	0.036 µM
CC[C@@]1(O)C(=O)OCc2c1cc1n(c2=O)Cc2cc3c(CN(C)C)c(O)ccc3nc2-1	GISTT1	resazurin	72 h	IC50	0.08 µM
CN1C(=O)c2ccccc2CCC(=O)c2ccccc21	L6			IC50	> 380 µM
O=c1ncccn1[C@@H]1O[C@H](CO)[C@@H](O)[C@H]1O	MEC1		48 h	IC20	75 µM
O=C1CCc2c(O)cccc2C(=O)Nc2ccccc21	L6			IC50	210 µM
CN(C)c1ccc(C(=C2C=CC(=[N+](C)C)C=C2)c2ccc(N(C)C)cc2)cc1	GISTT1	resazurin	72 h	IC50	0.52 µM
CC[C@@]1(O)C(=O)OCc2c1cc1n(c2=O)Cc2cc3ccccc3nc2-1	CNSSF-539	SRB	48 h	GI50	0.01 µM
N#Cc1ccc2c(c1)C(=O)CCc1ccccc1C(=O)N2	L6			IC50	160 µM
Nc1nc(Cl)nc2c1ncn2[C@H]1C[C@H](O)[C@@H](CO)O1	GISTT1	resazurin	72 h	IC50	> 1 µM
CC(=O)Nc1cccc(-n2c(=O)n(C3CC3)c(=O)c3c(Nc4ccc(I)cc4F)n(C)c(=O)c(C)c32)c1	SW1417	resazurin	6.25 nM, 72 h	viability	71.8%
